Experimental data: ChEMBL document CHEMBL1159058, “Triazoloacridin-6-ones as novel inhibitors of the quinone oxidoreductases NQO1 and NQO2” (Bioorg Med Chem, 2010)

Key:
[1] = system: HCT-116; experiment: Cytotoxicity against human HCT116 cells after 24 hrs by MTT assay; assay type: functional, cell-based; details: HCT-116, 24 h
Method in brief: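 HCT116 cells were kept in RPMI 1640 with 10% FCS and 2 mM L-glutamine, plated at 2 × 10³ cells/well, 37 °C, 5% CO₂. Drug was given for 24 h, then removed, and cells regrew 3 days in fresh medium. Read-out was MTT for 4 h, formazan dissolved in DMSO, OD read. IC50 is 50% OD reduction vs untreated/vehicle controls. At least three repeats.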

[2] = molecular target: T1, Ribosyldihydronicotinamide dehydrogenase [quinone] (Homo sapiens, UniProt P16083); experiment: Inhibition of human recombinant NQO2 by spectrophotometry
T1 sequence (P16083 whole entry): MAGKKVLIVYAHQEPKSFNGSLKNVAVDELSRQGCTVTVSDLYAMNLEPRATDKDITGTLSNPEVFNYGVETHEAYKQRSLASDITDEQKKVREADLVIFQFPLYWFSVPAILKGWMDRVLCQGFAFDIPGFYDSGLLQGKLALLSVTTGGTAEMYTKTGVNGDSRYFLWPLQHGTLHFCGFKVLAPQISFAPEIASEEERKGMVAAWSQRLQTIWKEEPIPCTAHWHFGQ
Method in brief: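 Recombinant human NQO2 was diluted in 50 mM phosphate to give about 0.1 absorbance/min. Reaction mix: 50 mM phosphate pH 7.4 with 200 µM NRH as cofactor, 40 µM DCPIP and inhibitor in DMSO (1.0% v/v final), 37 °C. DCPIP reduction was followed at 600 nm.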

[3] = system: Nucleic Acid; experiment: Binding affinity to salmon sperm DNA assessed as change in melting temperature at 10 uM under low salt concentration by spectrophotometry; assay type: nucleic-acid assay; details: Salmonidae
Method in brief: (§1)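 Salmon sperm DNA at 20 µg/ml was treated with 10 µM compound at high (physiological) or low salt; the low-salt buffer was 7.5 mM NaH₂PO₄, 1 mM EDTA, pH 7.0. Cuvettes were heated from 37 to 98 °C with A260 read every degree. Tm change is in °C, SD from three independent experiments.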

[4] = system: Nucleic Acid; experiment: Binding affinity to salmon sperm DNA assessed as change in melting temperature at 10 uM under high salt concentration by spectrophotometry; assay type: nucleic-acid assay; details: Salmonidae; method in brief: as §1
[5] = system: HCT-116; experiment: Cytotoxicity against human HCT116 cells after 96 hrs by MTT assay; assay type: functional, cell-based; details: HCT-116, 96 h
Method in brief: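 HCT116 cells were grown in RPMI 1640 with 10% FCS and 2 mM L-glutamine, seeded at 2 × 10³ cells/well, 37 °C, 5% CO₂. Drug exposure was continuous for 4 days at 37 °C. MTT was then added for 4 h and formazan dissolved in DMSO for OD reading. IC50 is 50% OD drop relative to untreated and/or vehicle cells. At least three repeats.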

[6] = system: Nucleic Acid; experiment: Binding affinity to salmon sperm DNA assessed as melting temperature at 10 uM under low salt concentration by spectrophotometry; assay type: nucleic-acid assay; details: Salmonidae
[7] = molecular target: NAD(P)H dehydrogenase [quinone] 1 (Homo sapiens, UniProt P15559); experiment: Inhibition of human recombinant NQO1 by spectrophotometry
NAD(P)H dehydrogenase [quinone] 1, sequence (P15559 whole entry): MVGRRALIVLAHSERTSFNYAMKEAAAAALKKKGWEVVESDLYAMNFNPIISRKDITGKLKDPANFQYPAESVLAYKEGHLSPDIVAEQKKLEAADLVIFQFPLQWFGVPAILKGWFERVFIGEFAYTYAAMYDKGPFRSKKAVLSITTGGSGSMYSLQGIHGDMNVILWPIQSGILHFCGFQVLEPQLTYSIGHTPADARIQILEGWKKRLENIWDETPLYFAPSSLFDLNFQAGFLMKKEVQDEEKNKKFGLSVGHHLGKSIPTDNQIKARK

Row | SMILES | IC50 [2] [nM] | ΔTm [3] [°C] | ΔTm [4] [°C] | Tm [6] [°C] | IC50 [7] [nM] | IC50 [1] [nM] | IC50 [5] [nM]
1 | COc1ccc2c(c1)c(=O)c1c(NCCN(C)C)ccc3nnn2c31 | 1330 | 2.9 | 0.08 | 83 | 111 | 1000 | 333
2 | CN(C)CCNc1ccc2nnn3c4ccccc4c(=O)c1c23 | 1830 | 1.7 | 0.33 | – | 1800 | 20500 | 12400
3 | CN(C)CCNc1ccc2nnn3c4ccc(Br)cc4c(=O)c1c23 | 1480 | 2.6 | 0.2 | – | – | 1600 | 495
4 | CN(C)CCNc1ccc2nnn3c4ccc(F)cc4c(=O)c1c23 | 783 | 2.6 | 0.03 | – | – | 1200 | 465
5 | O=c1c2cc(Br)ccc2n2nnc3ccc(NCCCO)c1c32 | 987 | 3 | 0.42 | – | – | 2800 | 715
6 | CC(C)CCNc1ccc2nnn3c4ccc(Br)cc4c(=O)c1c23 | 767 | 1.9 | 0.09 | – | – | 27000 | 7000
7 | COc1cccc2c1C(=O)c1c(O)c3c(c(O)c1C2=O)C[C@@](O)(C(=O)CO)C[C@@H]3O[C@H]1C[C@H](N)[C@H](O)[C@H](C)O1 | – | 8 | – | 88 | – | – | –

More lines, in order of falling IC50 [2], values ahead:

Row | IC50 [2] [nM] | ΔTm [3] [°C] | ΔTm [4] [°C] | Tm [6] [°C] | IC50 [7] [nM] | SMILES | IC50 [1] [nM] | IC50 [5] [nM]
8 | 567 | 1.7 | 0.31 | – | 3280 | O=c1c2ccccc2n2nnc3ccc(NCCc4ccccc4)c1c32 | 3500 | 803
9 | 517 | 3.2 | 0.19 | – | – | COc1ccc2c(c1)c(=O)c1c(NCCCO)ccc3nnn2c31 | 1500 | 627
10 | 483 | 3 | 1.48 | – | – | O=c1c2ccccc2n2nnc3ccc(NCCCO)c1c32 | 990 | 630
11 | 427 | 2 | 0.23 | – | – | CC(C)CCNc1ccc2nnn3c4ccccc4c(=O)c1c23 | 3200 | 815
12 | 350 | 1.7 | 0.08 | – | 3930 | COc1ccc2c(c1)c(=O)c1c(NCCc3ccccc3)ccc3nnn2c31 | 12500 | 711
13 | 167 | 0.5 | 0.22 | – | – | C[N+](C)([O-])CCNc1ccc2nnn3c4ccccc4c(=O)c1c23 | 80000 | 23800
14 | 117 | 0.1 | 0.45 | – | – | C[N+](C)([O-])CCNc1ccc2nnn3c4ccc(Br)cc4c(=O)c1c23 | 48000 | 12000
15 | 98 | 0.15 | 0.3 | 80 | – | COc1ccc2c(c1)c(=O)c1c(NCC[N+](C)(C)[O-])ccc3nnn2c31 | 57000 | 18800
16 | 98 | 0.2 | 0.19 | – | – | COc1ccc(Nc2ccc3nnn4c5ccccc5c(=O)c2c34)cc1 | 1900 | 630
